Experimental data reported in ChEMBL document CHEMBL2321850, “Fragment-based discovery of 8-hydroxyquinoline inhibitors of the HIV-1 integrase-lens epithelium-derived growth factor/p75 (IN-LEDGF/p75) interaction” (J Med Chem, 2013).

Key:
LNCaP = test: Cytotoxicity against human LNCAP cells assessed as inhibition of cell proliferation after 72 hrs by MTT assay; type: cell-based
MT4 = test: Cytotoxicity against human MT4 cells assessed as cell viability after 72 hrs by MTT assay; type: cell-based; conditions: mt4, 72 h
How it was run: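 MT-4 cells exposed to fivefold serial dilutions of compound run in parallel with the antiviral MTT cytopathic-effect assay; CC50 taken as the concentration killing 50% of MT-4 cells.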

[1] = test system: Human immunodeficiency virus 1; test: Inhibition of HIV-1 FLAG-6x-His-tagged integrase interaction to FLAG-tagged LEDGF/p75 at 10 uM preincubated for 30 mins prior to LEDGF/p75 addition measured after 60 mins by quenching assay
[2] = biological target: T1, Human immunodeficiency virus type 1 integrase (Human immunodeficiency virus 1, UniProt Q7ZJM1); test: Inhibition of HIV-1 integrase 3'-processing activity
[3] = Inhibition of HIV-1 His6-tagged integrase interaction to FLAG-tagged LEDGF/p75 preincubated for 30 mins prior to LEDGF/p75 addition measured after 60 mins by alphascreen assay; parameters: species or system Human immunodeficiency virus 1
How it was run: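 His6-tagged IN (300 nM final) preincubated with compound (20 µM final) 30 min at 4 °C, then FLAG-LEDGF/p75 (300 nM final) added for 60 min at 4 °C; Ni-chelate donor and anti-FLAG acceptor beads (20 µg/mL each) added, 1 h at 30 °C, light-protected; acceptor-bead emission read.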

[4] = biological target: T1, Human immunodeficiency virus type 1 integrase; test: Inhibition of HIV-1 integrase strand transfer activity
[5] = test system: Human immunodeficiency virus; test: Antiviral activity against HIV infected human MT4 cells assessed as decrease of virus-induced cytopathic effect after 72 hrs by MTT assay; type: functional, organism-based; conditions: Human immunodeficiency virus 1, MT4, 72 h
How it was run: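 MT-4 cells infected with 100 to 300 CCID50 of HIV (CCID50 from virus-stock titration on MT-4) in presence of fivefold serial compound dilutions; protection from viral cytopathic effect read by MTT; EC50 = concentration giving 50% protection. CC50 in MT-4 cells measured in parallel.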

[6] = Cytotoxicity against human LNCAP cells assessed as growth inhibition at 10 uM after 72 hrs by MTT assay; type: cell-based; conditions: read-out: Activity

T1 sequence (Q7ZJM1 whole entry): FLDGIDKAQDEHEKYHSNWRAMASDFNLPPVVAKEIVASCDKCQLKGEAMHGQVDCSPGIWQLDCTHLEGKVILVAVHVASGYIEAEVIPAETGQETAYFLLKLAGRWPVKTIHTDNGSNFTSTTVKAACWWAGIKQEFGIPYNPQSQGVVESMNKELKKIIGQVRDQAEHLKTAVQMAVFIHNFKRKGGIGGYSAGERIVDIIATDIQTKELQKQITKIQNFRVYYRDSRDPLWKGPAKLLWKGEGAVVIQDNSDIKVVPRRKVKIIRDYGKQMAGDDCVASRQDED

Structure (SMILES)	CC50 (LNCaP)	CC50 (MT4)	inhibition [1]	IC50 [2]	IC50 [3]	IC50 [4]	EC50 [5]	inhibition at 72 h, 10 µM [6]
Oc1ccc(CNc2ccccc2Cl)c2cccnc12	> 10 µM	34 µM	< 50%	> 20 µM	4.8 µM	> 20 µM	> 34 µM	
Oc1ccc(CNc2ccc(C(F)(F)F)cc2)c2cccnc12	> 10 µM	9 µM	< 50%	> 20 µM	2.1 µM	> 20 µM	> 9 µM	
CCOCc1ccc(O)c2ncccc12	2 µM		< 50%	> 20 µM	2.4 µM	> 20 µM		
CC(=O)NC(c1ccc(N(C)C)cc1)c1cc(Cl)c2cccnc2c1O (centres undefined)	0.62 µM		< 50%	> 20 µM	4 µM	> 20 µM		
O=C(CC(Sc1cccc2cccnc12)c1ccc(F)cc1)c1cccs1 (centres undefined)	> 10 µM		< 50%	> 20 µM	3 µM	> 20 µM		21%
Oc1ccc(CN2CCN(c3ccccc3)CC2)c2cccnc12	5 µM		< 50%	> 20 µM	2.1 µM	> 20 µM		
CCOC(=O)N1CCN(Cc2ccc(O)c3ncccc23)CC1	> 10 µM	9 µM	< 50%	> 20 µM	1.5 µM	> 20 µM	> 9 µM	
CCC(=O)NC(c1ccccc1OC)c1ccc2cccnc2c1O (centres undefined)	0.58 µM		< 50%	> 20 µM	2 µM	> 20 µM		
CN1CCN(Cc2ccc(O)c3ncccc23)CC1	> 10 µM	35 µM	< 50%	> 20 µM	0.8 µM	> 20 µM	> 35 µM	
COc1cccc(C(NC(C)=O)c2ccc3cccnc3c2O)c1 (centres undefined)	0.58 µM		< 50%	> 20 µM	2 µM	> 20 µM		
